Reference: ChEMBL document CHEMBL5260851, “Iodinated Choline Transport-Targeted Tracers” (J Med Chem, 2020)

Assays:
[1] = Cytotoxicity against human MRC5 cells; assay type: toxicity, cell-based
[2] = Cytotoxicity against human BJ cells; assay type: toxicity, cell-based
[3] = Displacement of [3H]-choline from choline transporter in human PC-3 cells preincubated with [3H]-choline for 15 mins followed by compound addition and measured after 60 mins; assay type: cell-based
[4] = Stability in human plasma assessed as parent compound remaining at 2 uM after 2 hrs by RF-MS analysis; assay type: ADME, cell-free; details: read-out: Stability
Procedure, shortened: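 Compound at 2 μM final (DMSO ≤0.1%) incubated in human plasma at 37 °C, sampled at 0, 15, 30, 60 and 120 min. Quenched with ACN–methanol (2:1) and measured by RapidFire-MS/MS (ESI+, MRM). The value is the percent of parent remaining.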

[5] = Stability in human liver microsomes assessed as parent compound remaining at 2 uM after 60 mins in presence of NADPH generating system by RF-MS analysis; assay type: ADME, Microsome; details: read-out: Stability
Procedure, shortened: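 Compound at 2 μM with human liver microsomes (0.5 mg·mL⁻¹) and an NADPH-generating system (NADP⁺, isocitrate dehydrogenase, isocitric acid, MgSO4) in 0.1 M phosphate buffer at 37 °C. Samples taken at 0, 15, 30 and 60 min, quenched with ACN–methanol (2:1), freeze-dried, and analysed by RapidFire-MS against an internal standard.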

[6] = Displacement of [3H]-choline from choline transporter in human U-87 MG cells preincubated with [3H]-choline for 15 mins followed by compound addition and measured after 60 mins; assay type: cell-based
Procedure, shortened: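 PC-3 cells were grown in F12 Ham with 10% FBS, 0.25% bicarbonate and pen/strep; U-87 MG cells in DMEM with 10% FBS, 0.1 mM NEAA and 1.0 mM pyruvate; both at 37 °C, 5% CO2, used at 70–90% confluence. [3H]choline was added in Tris uptake buffer (pH 7.4), then compound in triplicate over 10 concentrations; readout was radioactivity per g of protein (BCA), with IC50 from a sigmoidal fit.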

PC-3 [7] = assay: Biodistribution in human PC-3 cells xenografted mouse measured after 3 hrs by SPECT method; assay type: ADME, organism-based; details: in vivo
Procedure, shortened: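 Mice carried subcutaneous PC-3 xenografts. Static whole-body SPECT scans of 30 min under 2% isoflurane were run at 1, 3 and 24 h p.i., then a 20 min double CT.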

PC-3 [8] = assay: Biodistribution in human PC-3 cells xenografted mouse measured after 3 hrs by PET method; assay type: ADME, organism-based; details: in vivo
Procedure, shortened: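 Mice carried subcutaneous PC-3 xenografts (5 × 10⁶ cells, right flank), with tumors at 100–300 mm³. [18F]fluorocholine 5–7 MBq was given retro-orbitally.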

Row | IC50 [3] | remaining at 2 h, 2 µM [4] | remaining at 1 h, 2 µM [5] | IC50 [6] | Drug uptake (PC-3 [7]) | Drug uptake (PC-3 [8]) | Compound | IC50 [1] | IC50 [2]
1 | 4.7 µM | – | – | – | – | – | C[N+](C)(C)CCO [CHOLINE] | – | –
2 | 216 µM | – | – | – | – | – | C[N+](C)(CCO)Cc1ccccc1I | > 50 µM | > 50 µM
3 | 273 µM | – | – | – | – | – | OCC[N+]1(Cc2ccc(I)cc2)CCOCC1 | > 50 µM | > 50 µM
4 | 34 µM | – | – | – | – | – | COc1ccc(CCC[N+](C)(C)CCO)cc1I | > 50 µM | > 50 µM
5 | 23 µM | – | – | – | – | – | C[N+](C)(CCO)CCOc1ccc(I)cc1 | > 50 µM | > 50 µM
6 | 25 µM | – | – | – | – | – | C[N+](C)(CCO)CCOc1ccccc1I | > 50 µM | > 50 µM
7 | 11 µM | 91% | 54% | – | – | – | C[N+](C)(CCO)CCCCOc1ccccc1I | > 50 µM | > 50 µM
8 | 908 µM | – | – | – | – | – | OCCN1CC[N+](CCO)(Cc2ccccc2I)CC1 | > 50 µM | > 50 µM
9 | 130 µM | – | – | 129 µM | – | – | C[N+](C)(CCO)Cc1ccc(I)cc1 | > 50 µM | > 50 µM
10 | 133 µM | – | – | 25 µM | – | – | C[N+](C)(CCO)Cc1cccc(I)c1 | > 50 µM | > 50 µM
11 | 11 µM | 81% | 74% | 3.3 µM | – | – | OCC[N+]1(Cc2ccc(I)cc2)CCCC1 [listing 1 of 2 here] | > 50 µM | > 50 µM
12 | 0.91 µM | 91% | 79% | – | – | – | OCC[N+]1(CCCCCCOc2cccc(I)c2)CCCC1 | > 50 µM | > 50 µM
13 | 0.45 µM | 89% | 86% | – | – | – | C[N+](C)(CCO)CCc1ccc(I)s1 | > 50 µM | > 50 µM
14 | 30 µM | – | – | – | – | – | C[N+](C)(CCCCO)CCc1ccc(I)s1 | > 50 µM | > 50 µM
15 | 36 µM | – | – | – | – | – | C[N+](C)(CCO)CCCCC#CI | > 50 µM | > 50 µM
16 | 3 µM | 89% | 95% | – | – | – | C[N+](C)(CCO)CCCC#CI | > 50 µM | > 50 µM
17 | 1.2 µM | 80% | 100% | 0.78 µM | – | – | C[N+](C)(CCO)CCc1cccc(I)c1 | > 50 µM | > 50 µM
18 | 16 µM | – | – | 23 µM | – | – | OCC[N+]1(Cc2ccc(I)cc2)CCCC1 [listing 2 of 2 here] | – | –
19 | 77 µM | – | – | 77 µM | – | – | CC[N+](CC)(CCO)Cc1ccc(I)cc1 | > 50 µM | > 50 µM
20 | 0.41 µM | 60% | 93% | 2.1 µM | – | – | CCCCCCOc1ccc(CCC[N+](C)(C)CCO)cc1I | – | –
21 | 15 µM | – | – | – | – | – | OCC[N+]1(CCOc2cccc(I)c2)CCCC1 | > 50 µM | > 50 µM
22 | 18 µM | – | – | – | – | – | OCC[N+]1(CCOc2ccc(I)cc2)CCCC1 | > 50 µM | > 50 µM
23 | 217 µM | – | – | – | – | – | OCC[N+]1(Cc2ccccc2I)CCCCC1 | > 50 µM | > 50 µM
24 | 28 µM | 66% | 90% | 8.8 µM | – | – | OCC[N+]1(Cc2cccc(I)c2)CCCC1 | > 50 µM | > 50 µM

Row | IC50 [3] | remaining at 2 h, 2 µM [4] | remaining at 1 h, 2 µM [5] | IC50 [6] | Drug uptake (PC-3 [7]) | Drug uptake (PC-3 [8]) | Compound | IC50 [1] | IC50 [2]
25 | – | – | – | – | Not Active | – | CS(=O)(=O)[O-].OCC[N+]1(Cc2cccc([123I])c2)CCCC1 | – | –
26 | 0.044 µM | 83% | 85% | – | – | – | C[N+](C)(CCO)CCCCCCOc1cccc(I)c1 | > 50 µM | > 50 µM
27 | 20 µM | – | – | – | – | – | C[N+](C)(CF)CCO | – | –
28 | 10 µM | 86% | 86% | – | – | – | OCC[N+]1(CCc2ccc(I)s2)CCCC1 | > 50 µM | > 50 µM
29 | 197 µM | – | – | – | – | – | C[N+]1(Cc2ccccc2I)CCCC(O)C1 (stereo not drawn) | > 50 µM | > 50 µM
30 | – | – | – | – | – | Not Active | C[N+](C)(C[18F])CCO.[Cl-] | – | –
31 | 43 µM | – | – | – | – | – | OCC[N+]1(Cc2ccccc2I)CCOCC1 | > 50 µM | > 50 µM
32 | 0.14 µM | 89% | 92% | – | – | – | C[N+](C)(CCO)CCCCCCOc1ccc(I)c([N+](=O)[O-])c1 | > 50 µM | > 50 µM
33 | 2.1 µM | 85% | 82% | 1.7 µM | – | – | CCCCCCCCCCOc1ccc(CCC[N+](C)(C)CCO)cc1I | – | –
34 | 1.1 µM | – | – | – | – | – | C[N+](C)(CCCO)CCc1ccc(I)s1 | > 50 µM | > 50 µM
35 | 8.1 µM | 85% | 100% | 4.3 µM | – | – | CC[N+](CC)(CCO)Cc1ccccc1I | > 50 µM | > 50 µM
36 | 18 µM | – | – | – | – | – | OCC[N+]1(CCCCC#CI)CCCC1 | > 50 µM | > 50 µM
37 | 18 µM | – | – | – | – | – | Cc1ccc(OCCCC[N+](C)(C)CCO)c(I)n1 | > 50 µM | > 50 µM
38 | 4.7 µM | 81% | 78% | – | – | – | OCC[N+]1(CCOc2ccccc2I)CCCC1 | > 50 µM | > 50 µM
39 | 22 µM | – | – | – | – | – | C[N+](C)(CCO)CCOc1cccc(I)c1 | > 50 µM | > 50 µM
40 | – | – | – | – | Not Active | – | C[N+](C)(CCO)CCCCCCOc1cccc([123I])c1.[Br-] | – | –
41 | 1.3 µM | 90% | 89% | – | – | – | C[N+](C)(CCO)CCCCOc1ccc(-c2ccccc2)cc1I | – | –
42 | 8.6 µM | – | – | – | – | – | C[N+](C)(CCO)CCc1ccc(I)cc1 | > 50 µM | > 50 µM
43 | 106 µM | – | – | – | – | – | C[N+]1(CCc2ccc(I)cc2)CCCC(O)C1 (stereo not drawn) | > 50 µM | > 50 µM
44 | 5.1 µM | 91% | 70% | – | – | – | OCC[N+]1(CCCCOc2ccccc2I)CCCC1 | > 50 µM | > 50 µM
45 | 53 µM | – | – | – | – | – | COc1c(I)cc(CC[N+](C)(C)CCO)cc1I | > 50 µM | > 50 µM
46 | 1.4 µM | 86% | 86% | – | – | – | C[N+](C)(CCO)CCCCCCOc1cccnc1I | > 50 µM | > 50 µM
47 | 24 µM | – | – | – | – | – | COc1ccc(CC[N+](C)(C)CCO)cc1I | > 50 µM | > 50 µM

Row | Compound | IC50 [3] | remaining at 2 h, 2 µM [4] | remaining at 1 h, 2 µM [5] | IC50 [6] | Drug uptake (PC-3 [7]) | Drug uptake (PC-3 [8]) | IC50 [1] | IC50 [2]
48 | COc1ccc(CC[N+]23CCC(CC2)C(O)C3)cc1I (stereo not drawn) | 115 µM | – | – | – | – | – | > 50 µM | > 50 µM
49 | OCC[N+]1(CCc2ccc(I)cc2)CCCC1 | 19 µM | 98% | 96% | 29 µM | – | – | > 50 µM | > 50 µM
50 | C[N+]1(C)CCOC(O)(c2ccc(-c3ccc(C4(O)C[N+](C)(C)CCO4)cc3)cc2)C1 (stereo not drawn) | 36 µM | – | – | – | – | – | – | –
51 | OC1C[N+]2(CCc3ccc(I)cc3)CCC1CC2 (stereo not drawn) | 75 µM | – | – | – | – | – | > 50 µM | > 50 µM
52 | OC1C[N+]2(Cc3ccccc3I)CCC1CC2 (stereo not drawn) | 160 µM | – | – | – | – | – | > 50 µM | > 50 µM
